Test system: U2OS
Test: Multiplex assay against U2OS
Format: toxicity, cell-based
Conditions: human
How it was run: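 Per cents of healthy-nucleus cells form the tubulin, mitochondrial-mass and membrane-permeability phenotype values. Live cells were stained at seeding with Hoechst33342, BioTracker Green Microtubule Cytoskeleton Dye, MitoTracker Red and Annexin V Alexa Fluor 680. After compound addition they were imaged on a CQ1 microscope at 37°C and 5% CO2, and CellPathfinder machine-learning gating split them into Hoechst high-intensity objects or normal cells, normal cells into healthy, pyknosed or fragmented nuclei, and pyknosed cells into mitotic or apoptotic.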

[1] = 12 h, 1 µM, compound concentration 1 uM, replicate 1
[2] = 12 h, 1 µM, compound concentration 1 uM, replicate 2
[3] = 12 h, 10 µM, compound concentration 10 uM, replicate 1
[4] = 12 h, 10 µM, compound concentration 10 uM, replicate 2
[5] = 24 h, 1 µM, compound concentration 1 uM, replicate 1
[6] = 24 h, 1 µM, compound concentration 1 uM, replicate 2
[7] = 24 h, 10 µM, compound concentration 10 uM, replicate 1
[8] = 24 h, 10 µM, compound concentration 10 uM, replicate 2
[9] = 48 h, 1 µM, compound concentration 1 uM, replicate 1
[10] = 48 h, 1 µM, compound concentration 1 uM, replicate 2
[11] = 48 h, 10 µM, compound concentration 10 uM, replicate 1
[12] = 48 h, 10 µM, compound concentration 10 uM, replicate 2

Cc1nc(Nc2n[nH]c3c2CN(C(=O)N[C@H](CN(C)C)c2ccccc2)C3(C)C)c2sccc2n1 [PF-03758309]
Population Apoptotic (%) [1]: 47% | Population Fragmented Nuclei (%) [1]: 9% | Population Healthy Nuclei (%) [1]: 79% | Population Hoechst High Intensity Objects (%) [1]: 2% | Population Membrane Permeable-Phenotype (%) [1]: 9% | Population Mitochondria Different-Phenotype (%) [1]: 21% | Population Mitotic Cells (%) [1]: 52% | Population Normal (%) [1]: 97% | Population Pyknosed Nuclei (%) [1]: 11% | Population Tubulin-Different-Phenotype (%) [1]: 21% | Total Cell Count [1]: 234 | Population Apoptotic (%) [2]: 20% | Population Fragmented Nuclei (%) [2]: 10% | Population Healthy Nuclei (%) [2]: 78% | Population Hoechst High Intensity Objects (%) [2]: 15% | Population Membrane Permeable-Phenotype (%) [2]: 5% | Population Mitochondria Different-Phenotype (%) [2]: 18% | Population Mitotic Cells (%) [2]: 80% | Population Normal (%) [2]: 84% | Population Pyknosed Nuclei (%) [2]: 10% | Population Tubulin-Different-Phenotype (%) [2]: 24% | Total Cell Count [2]: 118 | Population Apoptotic (%) [3]: 53% | Population Fragmented Nuclei (%) [3]: 16% | Population Healthy Nuclei (%) [3]: 54% | Population Hoechst High Intensity Objects (%) [3]: 3% | Population Membrane Permeable-Phenotype (%) [3]: 18% | Population Mitochondria Different-Phenotype (%) [3]: 37% | Population Mitotic Cells (%) [3]: 46% | Population Normal (%) [3]: 97% | Population Pyknosed Nuclei (%) [3]: 28% | Population Tubulin-Different-Phenotype (%) [3]: 75% | Total Cell Count [3]: 173 | Population Apoptotic (%) [4]: 75% | Population Fragmented Nuclei (%) [4]: 20% | Population Healthy Nuclei (%) [4]: 63% | Population Hoechst High Intensity Objects (%) [4]: 18% | Population Membrane Permeable-Phenotype (%) [4]: 12% | Population Mitochondria Different-Phenotype (%) [4]: 59% | Population Mitotic Cells (%) [4]: 25% | Population Normal (%) [4]: 81% | Population Pyknosed Nuclei (%) [4]: 16% | Population Tubulin-Different-Phenotype (%) [4]: 85% | Total Cell Count [4]: 112 | Population Apoptotic (%) [5]: 58% | Population Fragmented Nuclei (%) [5]: 11% | Population Healthy Nuclei (%) [5]: 80% | Population Hoechst High Intensity Objects (%) [5]: 3% | Population Membrane Permeable-Phenotype (%) [5]: 17% | Population Mitochondria Different-Phenotype (%) [5]: 19% | Population Mitotic Cells (%) [5]: 41% | Population Normal (%) [5]: 96% | Population Pyknosed Nuclei (%) [5]: 8% | Population Tubulin-Different-Phenotype (%) [5]: 25% | Total Cell Count [5]: 292 | Population Apoptotic (%) [6]: 38% | Population Fragmented Nuclei (%) [6]: 16% | Population Healthy Nuclei (%) [6]: 71% | Population Hoechst High Intensity Objects (%) [6]: 13% | Population Membrane Permeable-Phenotype (%) [6]: 12% | Population Mitochondria Different-Phenotype (%) [6]: 29% | Population Mitotic Cells (%) [6]: 61% | Population Normal (%) [6]: 86% | Population Pyknosed Nuclei (%) [6]: 12% | Population Tubulin-Different-Phenotype (%) [6]: 33% | Total Cell Count [6]: 121 | Population Apoptotic (%) [7]: 78% | Population Fragmented Nuclei (%) [7]: 25% | Population Healthy Nuclei (%) [7]: 38% | Population Hoechst High Intensity Objects (%) [7]: 12% | Population Membrane Permeable-Phenotype (%) [7]: 44% | Population Mitochondria Different-Phenotype (%) [7]: 64% | Population Mitotic Cells (%) [7]: 21% | Population Normal (%) [7]: 88% | Population Pyknosed Nuclei (%) [7]: 36% | Population Tubulin-Different-Phenotype (%) [7]: 88% | Total Cell Count [7]: 202 | Population Apoptotic (%) [8]: 85% | Population Fragmented Nuclei (%) [8]: 19% | Population Healthy Nuclei (%) [8]: 50% | Population Hoechst High Intensity Objects (%) [8]: 25% | Population Membrane Permeable-Phenotype (%) [8]: 38% | Population Mitochondria Different-Phenotype (%) [8]: 82% | Population Mitotic Cells (%) [8]: 14% | Population Normal (%) [8]: 74% | Population Pyknosed Nuclei (%) [8]: 30% | Population Tubulin-Different-Phenotype (%) [8]: 82% | Total Cell Count [8]: 121

CN(C)C(=O)/C(C#N)=C/c1ccc(-c2nc3cnc4[nH]ccc4c3n2C2CCCCC2)o1
Population Apoptotic (%) [1]: 60% | Population Fragmented Nuclei (%) [1]: 17% | Population Healthy Nuclei (%) [1]: 69% | Population Hoechst High Intensity Objects (%) [1]: 8% | Population Membrane Permeable-Phenotype (%) [1]: 5% | Population Mitochondria Different-Phenotype (%) [1]: 14% | Population Mitotic Cells (%) [1]: 40% | Population Normal (%) [1]: 91% | Population Pyknosed Nuclei (%) [1]: 13% | Population Tubulin-Different-Phenotype (%) [1]: 8% | Total Cell Count [1]: 122 | Population Apoptotic (%) [2]: 57% | Population Fragmented Nuclei (%) [2]: 4% | Population Healthy Nuclei (%) [2]: 87% | Population Hoechst High Intensity Objects (%) [2]: 2% | Population Membrane Permeable-Phenotype (%) [2]: 2% | Population Mitochondria Different-Phenotype (%) [2]: 6% | Population Mitotic Cells (%) [2]: 42% | Population Normal (%) [2]: 97% | Population Pyknosed Nuclei (%) [2]: 7% | Population Tubulin-Different-Phenotype (%) [2]: 24% | Total Cell Count [2]: 75 | Population Apoptotic (%) [3]: 19% | Population Fragmented Nuclei (%) [3]: 17% | Population Healthy Nuclei (%) [3]: 56% | Population Hoechst High Intensity Objects (%) [3]: 49% | Population Membrane Permeable-Phenotype (%) [3]: 12% | Population Mitochondria Different-Phenotype (%) [3]: 55% | Population Mitotic Cells (%) [3]: 80% | Population Normal (%) [3]: 50% | Population Pyknosed Nuclei (%) [3]: 25% | Population Tubulin-Different-Phenotype (%) [3]: 75% | Total Cell Count [3]: 167 | Population Apoptotic (%) [4]: 18% | Population Fragmented Nuclei (%) [4]: 20% | Population Healthy Nuclei (%) [4]: 62% | Population Hoechst High Intensity Objects (%) [4]: 54% | Population Membrane Permeable-Phenotype (%) [4]: 13% | Population Mitochondria Different-Phenotype (%) [4]: 63% | Population Mitotic Cells (%) [4]: 81% | Population Normal (%) [4]: 45% | Population Pyknosed Nuclei (%) [4]: 17% | Population Tubulin-Different-Phenotype (%) [4]: 70% | Total Cell Count [4]: 91 | Population Apoptotic (%) [5]: 75% | Population Fragmented Nuclei (%) [5]: 12% | Population Healthy Nuclei (%) [5]: 79% | Population Hoechst High Intensity Objects (%) [5]: 5% | Population Membrane Permeable-Phenotype (%) [5]: 4% | Population Mitochondria Different-Phenotype (%) [5]: 8% | Population Mitotic Cells (%) [5]: 25% | Population Normal (%) [5]: 94% | Population Pyknosed Nuclei (%) [5]: 8% | Population Tubulin-Different-Phenotype (%) [5]: 6% | Total Cell Count [5]: 133 | Population Apoptotic (%) [6]: 54% | Population Fragmented Nuclei (%) [6]: 5% | Population Healthy Nuclei (%) [6]: 84% | Population Hoechst High Intensity Objects (%) [6]: 4% | Population Membrane Permeable-Phenotype (%) [6]: 2% | Population Mitochondria Different-Phenotype (%) [6]: 10% | Population Mitotic Cells (%) [6]: 45% | Population Normal (%) [6]: 95% | Population Pyknosed Nuclei (%) [6]: 9% | Population Tubulin-Different-Phenotype (%) [6]: 36% | Total Cell Count [6]: 81 | Population Apoptotic (%) [7]: 34% | Population Fragmented Nuclei (%) [7]: 17% | Population Healthy Nuclei (%) [7]: 56% | Population Hoechst High Intensity Objects (%) [7]: 44% | Population Membrane Permeable-Phenotype (%) [7]: 15% | Population Mitochondria Different-Phenotype (%) [7]: 45% | Population Mitotic Cells (%) [7]: 65% | Population Normal (%) [7]: 55% | Population Pyknosed Nuclei (%) [7]: 25% | Population Tubulin-Different-Phenotype (%) [7]: 55% | Total Cell Count [7]: 196 | Population Apoptotic (%) [8]: 44% | Population Fragmented Nuclei (%) [8]: 28% | Population Healthy Nuclei (%) [8]: 53% | Population Hoechst High Intensity Objects (%) [8]: 54% | Population Membrane Permeable-Phenotype (%) [8]: 12% | Population Mitochondria Different-Phenotype (%) [8]: 49% | Population Mitotic Cells (%) [8]: 55% | Population Normal (%) [8]: 45% | Population Pyknosed Nuclei (%) [8]: 17% | Population Tubulin-Different-Phenotype (%) [8]: 45% | Total Cell Count [8]: 125 | Population Apoptotic (%) [9]: 55% | Population Fragmented Nuclei (%) [9]: 8% | Population Healthy Nuclei (%) [9]: 85% | Population Hoechst High Intensity Objects (%) [9]: 0% | Population Membrane Permeable-Phenotype (%) [9]: 3% | Population Mitochondria Different-Phenotype (%) [9]: 7% | Population Mitotic Cells (%) [9]: 44% | Population Normal (%) [9]: 99% | Population Pyknosed Nuclei (%) [9]: 6% | Population Tubulin-Different-Phenotype (%) [9]: 10% | Total Cell Count [9]: 179 | Population Apoptotic (%) [10]: 30% | Population Fragmented Nuclei (%) [10]: 4% | Population Healthy Nuclei (%) [10]: 90% | Population Hoechst High Intensity Objects (%) [10]: 1% | Population Membrane Permeable-Phenotype (%) [10]: 1% | Population Mitochondria Different-Phenotype (%) [10]: 15% | Population Mitotic Cells (%) [10]: 70% | Population Normal (%) [10]: 98% | Population Pyknosed Nuclei (%) [10]: 5% | Population Tubulin-Different-Phenotype (%) [10]: 43% | Total Cell Count [10]: 104 | Population Apoptotic (%) [11]: 39% | Population Fragmented Nuclei (%) [11]: 26% | Population Healthy Nuclei (%) [11]: 47% | Population Hoechst High Intensity Objects (%) [11]: 44% | Population Membrane Permeable-Phenotype (%) [11]: 23% | Population Mitochondria Different-Phenotype (%) [11]: 18% | Population Mitotic Cells (%) [11]: 60% | Population Normal (%) [11]: 55% | Population Pyknosed Nuclei (%) [11]: 25% | Population Tubulin-Different-Phenotype (%) [11]: 36% | Total Cell Count [11]: 279 | Population Apoptotic (%) [12]: 63% | Population Fragmented Nuclei (%) [12]: 34% | Population Healthy Nuclei (%) [12]: 49% | Population Hoechst High Intensity Objects (%) [12]: 48% | Population Membrane Permeable-Phenotype (%) [12]: 27% | Population Mitochondria Different-Phenotype (%) [12]: 27% | Population Mitotic Cells (%) [12]: 36% | Population Normal (%) [12]: 51% | Population Pyknosed Nuclei (%) [12]: 16% | Population Tubulin-Different-Phenotype (%) [12]: 31% | Total Cell Count [12]: 172
